Published values collected from several papers.
Target: Cyclin-dependent kinase-like 1 (CDKL1, Homo sapiens, UniProt Q00532)

Cc1ccc(C(=O)Nc2ccc(CN3CCN(C)CC3)c(C(F)(F)F)c2)cc1C#Cc1cnc2cccnn12 gave a remaining activity of 85% (enzyme activity; 23.5 nM).
The remaining activity of COc1cc(Cl)c(C(=O)N[C@@H](CN[C@H]2CC[C@@H](N)CC2)Cc2ccc(C#N)cc2)cc1-c1ccc(CN[C@H](C)c2ccc(C)cc2)o1 is reported as 101% (enzyme activity; inhibitor; 1 µM).
For Nc1ncnc2occ(-c3ccc(NC(=O)Nc4cc(C(F)(F)F)ccc4F)cc3)c12, the remaining signal was 0.55% (cell-free assay; 20 µM).
Cn1c2c(Cl)c(Cl)ccc2c2cc(N)[nH]c(=O)c21 has a ΔTm of 0.3 °C (thermal stability; DSF; 10 µM).
NS(=O)(=O)c1cc(NC(=O)C2(c3ccccc3Cl)CC2)ccc1Oc1cccc(Cl)c1 gave a remaining binding of 99% (binding; competition with immobilised ligand; 1 µM).
CN1CC(Oc2cnc(C#N)cc2-c2ccn3nc(NC(=O)C4CC4)cc3c2)C1 gave an inhibition of 5% (enzyme activity; inhibitor; 1 µM).
CO[C@@H](C)c1c(Nc2ccc([C@@H](N(C)C(=O)C3CCS(=O)(=O)CC3)C(F)(F)F)cc2)cnc2cc(Cl)nn12 has a remaining binding of 74% (cell-free assay; competition with immobilised ligand; 1 µM).
With CCC1(CC)NC(=O)c2c(c3ccc(Cl)c(Cl)c3n2C)C1C#N (centres unmarked) the ΔTm was 0 °C (thermal stability; DSF; 10 µM).
